# Measurements as given in ChEMBL document CHEMBL1759935, “Pharmacokinetic optimisation of novel indole-2-carboxamide cannabinoid CB1 antagonists” (Bioorg Med Chem Lett, 2011).
# Tests used:
# [1] = Intrinsic clearance in dog liver microsomes in presence of NADPH; assay type: ADME, Canis lupus familiaris, Microsome
# Summary of the method: (§1)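 P450 pathway: compound depletion in duplicate time-course incubations of microsomes at 0.5 mg protein/mL with 1 mM NADPH, pH 7.4. Liver microsomes prepared in-house; small intestinal microsomes purchased. Loss measured by LC–MS/MS; CL_int expressed per mg microsomal protein.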
# [2] = Intrinsic clearance in rat liver microsomes in presence of UGT; assay type: ADME, Microsome
# Summary of the method: (§2)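 UGT pathway: compound loss in duplicate time-course incubations of liver (prepared in-house) or small intestinal microsomes at 0.5 mg protein/mL, with 2 mM UDPGA, alamethicin and 1 mM MgCl₂ at pH 7.1. Detection by LC–MS/MS; CL_int expressed per mg microsomal protein.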
# [3] = Intrinsic clearance in human gut microsomes in presence of UGT; assay type: ADME, Microsome
# Summary of the method: (§3)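 UGT pathway: human gut or liver microsomes at 0.5 mg protein/mL with 2 mM UDPGA, alamethicin and 1 mM MgCl2, pH 7.1. Compound depletion measured by LC–MS/MS in duplicate time-course incubations; intrinsic clearance expressed per mg protein.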
# [4] = Intrinsic clearance in mouse liver microsomes in presence of NADPH; assay type: ADME, Microsome; summary of the method: as §1
# [5] = Bioavailability in mouse; assay type: ADME, organism-based; settings: in vivo
# [6] = Intrinsic clearance in human gut microsomes in presence of NADPH; assay type: ADME, Microsome
# Summary of the method: (§4)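 Pooled human microsomes (gut or liver) at 0.5 mg protein/mL with 1 mM NADPH, pH 7.4 (P450 pathway). Compound loss followed by LC–MS/MS in duplicate time-course incubations; intrinsic clearance given per mg protein.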
# [7] = Intrinsic clearance in human liver microsomes in presence of NADPH; assay type: ADME, Microsome; summary of the method: as §4
# Homo sapiens = organism: Homo sapiens; test: Clearance in human; assay type: ADME, organism-based; settings: in vivo
# [8] = Bioavailability in dog; assay type: ADME, organism-based, Canis lupus familiaris; settings: in vivo
# Mus musculus = organism: Mus musculus; test: Clearance in mouse; assay type: ADME, organism-based; settings: in vivo
# [9] = Intrinsic clearance in mouse liver microsomes in presence of UGT; assay type: ADME, Microsome; summary of the method: as §2
# [10] = Intrinsic clearance in rat liver microsomes in presence of NADPH; assay type: ADME, Microsome; summary of the method: as §1
# [11] = Bioavailability in rat; assay type: ADME, organism-based; settings: in vivo
# [12] = Intrinsic clearance in dog gut microsomes in presence of UGT; assay type: ADME, Canis lupus familiaris, Microsome; summary of the method: as §2
# [13] = Intrinsic clearance in dog gut microsomes in presence of NADPH; assay type: ADME, Canis lupus familiaris, Microsome; summary of the method: as §1
# [14] = Intrinsic clearance in dog liver microsomes in presence of UGT; assay type: ADME, Canis lupus familiaris, Microsome; summary of the method: as §2
# [15] = Intrinsic clearance in mouse gut microsomes in presence of UGT; assay type: ADME, Microsome; summary of the method: as §2
# [16] = Intrinsic clearance in human liver microsomes in presence of UGT; assay type: ADME, Microsome; summary of the method: as §3
# [17] = Intrinsic clearance in rat gut microsomes in presence of NADPH; assay type: ADME, Microsome; summary of the method: as §1
# Rattus norvegicus = organism: Rattus norvegicus; test: Clearance in rat; assay type: ADME, organism-based; settings: in vivo
# Canis familiaris = organism: Canis familiaris; test: Clearance in dog; assay type: ADME, organism-based, Canis lupus familiaris; settings: in vivo
# clinical = settings: human, in vivo
# [18] = Intrinsic clearance in mouse gut microsomes in presence of NADPH; assay type: ADME, Microsome; summary of the method: as §1
# [19] = Intrinsic clearance in rat gut microsomes in presence of UGT; assay type: ADME, Microsome; summary of the method: as §2
compound,measurement,setting,value
O=C(c1ccc(OCCN2CCCCC2)cc1)c1c(-c2ccc(O)cc2)sc2cc(O)ccc12 [RALOXIFENE],microsomal CLint,[1],178 µL/min/mg
same,microsomal CLint,[2],11 µL/min/mg
same,microsomal CLint,[3],346 µL/min/mg
same,microsomal CLint,[4],66 µL/min/mg
same,bioavailability,[5],10%
same,microsomal CLint,[6],< 6 µL/min/mg
same,microsomal CLint,[7],79 µL/min/mg
same,clearance,Homo sapiens,21 mL/min/kg
same,bioavailability,[8],5%
same,clearance,Mus musculus,108 mL/min/kg
same,microsomal CLint,[9],< 6 µL/min/mg
same,microsomal CLint,[10],79 µL/min/mg
same,bioavailability,[11],4%
same,microsomal CLint,[12],22 µL/min/mg
same,microsomal CLint,[13],< 6 µL/min/mg
same,microsomal CLint,[14],26 µL/min/mg
same,microsomal CLint,[15],34 µL/min/mg
same,microsomal CLint,[16],24 µL/min/mg
same,microsomal CLint,[17],< 6 µL/min/mg
same,clearance,Rattus norvegicus,58 mL/min/kg
same,clearance,Canis familiaris,40 mL/min/kg
same,bioavailability,clinical,2%
same,microsomal CLint,[18],< 6 µL/min/mg
same,microsomal CLint,[19],5 µL/min/mg
